Most compounds without a hit are left out; they make up all but 2.9% or so of the library.
AI-2 QS mod: Vibrio harveyi AI-2 quorum sensing modulators, primary screen, JMH597 strain, luminescence/OD600 ratio; Vibrio harveyi JMH597 AI-2 luminescence/OD600 ratio, 9 h; stronger effect = lower value; strain lacks LuxN and CqsS sensors; 0 = neutral-control median; activity change, % at 7.5 µM; 300,000 compounds, 0.4% hits; in the data active = activity change below about -75%, passing the limit was not always enough; inconclusive = no clear call, values can overlap the other calls;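 also: luminescence divided by OD600 gain over 9 h not by final OD600 alone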
RanGTP-Imp inh: inhibitors of RanGTP-importin-beta interaction, primary screen, biochemical, FRET, CFP-Ran, YFP-importin-beta, homogeneous. inhibition, % (concentration not given with the values). cell-free CFP-Ran/YFP-importin-beta FRET ratio. 300,000 compounds, 1.1% hits;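 active = more than half of the replicate wells show a fall in the fluorescence ratio signal beyond about 16%, limit read from the data, passing the limit was not always enough; inconclusive = exactly half of the replicate wells pass the set limit; inactive = fewer than half of replicates pass the limit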
KLK7 zymogen act: proKLK7 zymogen activators, primary screen, biochemical, fluorescence intensity. 370,000 compounds, 0.9% hits. Kallikrein-7 (Homo sapiens), P49862. activation, % at 7 µM. purified proKLK7, EDANS-DABCYL substrate fluorescence; 100% is mature enzyme control, 0% vehicle. AID 652039, 2013;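 active = activation above the mean of all tested compounds plus 3 SD, computed per campaign excluding outliers beyond control limits, cut at about 13% in these data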
Target sequence (P49862 whole entry, looked up): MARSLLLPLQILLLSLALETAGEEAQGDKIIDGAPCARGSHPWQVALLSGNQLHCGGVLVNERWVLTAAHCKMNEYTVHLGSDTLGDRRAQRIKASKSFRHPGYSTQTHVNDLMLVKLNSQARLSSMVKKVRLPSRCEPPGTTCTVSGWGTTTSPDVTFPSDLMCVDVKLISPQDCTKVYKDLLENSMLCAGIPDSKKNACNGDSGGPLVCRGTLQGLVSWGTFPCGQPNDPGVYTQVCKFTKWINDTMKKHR
Runt-SMMHC FRET: inhibitors of RUNX1 Runt–CBFb-SMMHC binding, primary screen, biochemical, FRET, Cerulean-Runt, Venus-CBFb-SMMHC, uHTS. inhibition, % at 20 µM. Runt-related transcription factor 1 (Homo sapiens) + Core-binding factor subunit beta …. Cerulean-Runt/Venus-CBFb-SMMHC FRET ratio 530/480, 1 h. 220,000 compounds, 0.74% hits;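 active = mean inhibition across duplicate retests at 20 µM reaching about 50%, limit read from the data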;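 also: inhibitors lower the FRET ratio by blocking Runt binding to CBFb-SMMHC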
Runt-CBFb FRET: inhibitors of RUNX1 Runt–CBFb binding, primary screen, biochemical, FRET, Cerulean-Runt, Venus-CBFb, uHTS | AID 1496, 2009 | Cerulean-Runt/Venus-CBFb FRET ratio 530/480, 1 h | Runt-related transcription factor 1 (Homo sapiens) + Core-binding factor subunit beta … | inhibition, % at 20 µM | 220,000 compounds, 0.46% hits;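 active = inhibition over about 50% at 20 µM in the single-dose screen, limit read from the data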
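test system = Cerulean-tagged RUNX1 Runt domain (FRET donor) fusion protein | reagent = Venus-CBFb binding partner, 100 nM | incubation = protein complex preformed 1 h, compound exposure 1 h, room temperature, dark | detection = FRET fluorescence | read-out basis = loss of energy transfer signal | controls = 5 µM unlabeled CBFb as full-inhibition high control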
Wee1 stabilizer: Wee1 degradation inhibitors, primary screen, cell-based, HeLa, Wee1K328M-luciferase, luminescence | 220,000 compounds, 1.2% hits | HeLa Luc-Wee1K328M stability; 100% = proteasome inhibitor MG132 effect | Wee1-like protein kinase (Homo sapiens), P30291 | AID 1321, 2008 | reporter increase, % at 5 µM;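 active = activation above the mean of all tested compounds plus 3 SD, set per screening run, cut at about 8.8% in these data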;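 also: cells exposed to compound for 20 h before luminescence read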
proKLK7 act conf: proKLK7 zymogen activators, confirmation, biochemical, fluorescence intensity, triplicate. shares compounds with KLK7 zymogen act. activation, % at 7 µM. 3,200 compounds, 68% hits. purified proKLK7, EDANS-DABCYL substrate fluorescence; scaled: vehicle 0, mature enzyme 100;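 active = activation, as change over the incubation, above the mean of all tested compounds plus 3 SD, cut at about 13% in these data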
EDANS-DABCYL int: EDANS-DABCYL substrate optical interference, artefact control for kallikrein-7 zymogen activator project, biochemical, fluorescence intensity, high throughput | shares compounds with KLK7 zymogen act | no enzyme, 4 h; solvent 0%, active enzyme control 100% | activation, % at 7 µM | 3,200 compounds, 80% hits | AID 686952, 2013;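 active = activation above the all-compound mean plus 3 SD, ignoring values outside control-based bounds, cut at about 4.8% in these data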;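 also: value is the 4 h activation minus the activation read at time zero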
K7 EDANS ctr: optically interferes with EDANS-DABCYL fluorescence, kallikrein-7 activator counter-screen. shares compounds with KLK7 zymogen act. EDANS-DABCYL peptide fluorescence interference, no enzyme. EC50, µM. 250 compounds, 20% hits. AID 720493;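 active = compounds that raise the fluorescence signal in this interference counterscreen, with EC50 at or below 10 µM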;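 also: intact quenched peptide substrate alone read at 355 nm excitation and 520 nm emission; signal is fluorescence gain from T0 to T4 after four hours at room temperature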
Hits are given with their value.

Results for O=C(O)c1cccc(CN2C(=O)SC(Nc3ccccc3)C2=O)c1 (configuration not stated) ?
AI-2 QS mod: inactive; RanGTP-Imp inh: inactive; KLK7 zymogen act: inactive; Runt-SMMHC FRET: inactive; Runt-CBFb FRET: inactive; Wee1 stabilizer: inactive

How did O=C(NC1CCCN(Cc2ccc(Cl)cc2)C1)c1ccccc1-c1ncc[nH]1 (configuration not stated) do in these assays?
AI-2 QS mod: inactive; RanGTP-Imp inh: inactive; KLK7 zymogen act: inactive

How did COc1ccc(C2=NC(C)(C)Cc3cc(OC)c(OC)cc32)cc1 do in these assays?
AI-2 QS mod: inactive; RanGTP-Imp inh: inactive; KLK7 zymogen act: 22; proKLK7 act conf: inactive; EDANS-DABCYL int: 7.1

What do the screens show for `CCS(=O)(=O)c1ncc(CO)n1CCc1ccccc1`?
AI-2 QS mod: inactive; RanGTP-Imp inh: inactive; KLK7 zymogen act: inactive

What do the screens show for `COc1ccc2c(c1)c1ncn(CCN3CCCC3)c(=O)c1n2C`?
AI-2 QS mod: inactive; RanGTP-Imp inh: inactive; KLK7 zymogen act: 24; Runt-SMMHC FRET: inactive; Runt-CBFb FRET: inactive; Wee1 stabilizer: inactive; proKLK7 act conf: inactive; EDANS-DABCYL int: 5.9

How did Cc1csc(NC(=O)CSc2nc(C)cs2)n1 do in these assays?
AI-2 QS mod: inactive; RanGTP-Imp inh: inactive; KLK7 zymogen act: inactive; Runt-SMMHC FRET: inactive; Runt-CBFb FRET: inactive; Wee1 stabilizer: inactive

How did Nc1c(S(=O)(=O)c2cccs2)c2nc3ccccc3nc2n1Cc1ccccc1 do in these assays?
AI-2 QS mod: inactive; RanGTP-Imp inh: inactive; KLK7 zymogen act: inactive; Runt-SMMHC FRET: inactive; Runt-CBFb FRET: inactive; Wee1 stabilizer: inactive

Results for CCOC(=O)c1cc2c(=O)n3ccccc3nc2n(CCOC)c1=NC(=O)c1ccncc1 ?
AI-2 QS mod: inactive; RanGTP-Imp inh: 96; KLK7 zymogen act: 24; Runt-SMMHC FRET: 63; Runt-CBFb FRET: 62; Wee1 stabilizer: inactive; proKLK7 act conf: inactive; EDANS-DABCYL int: 13

What do the screens show for `CCCN1C(=O)c2ccccc2NC1c1ccc(OC)cc1O` (configuration not stated)?
AI-2 QS mod: inactive; RanGTP-Imp inh: inactive; KLK7 zymogen act: 18.6; Runt-SMMHC FRET: inactive; Runt-CBFb FRET: inactive; Wee1 stabilizer: inactive; proKLK7 act conf: 15.0; EDANS-DABCYL int: 15.8

Results for O=C(O)CNC(=O)CC1S/C(=N/N=C/c2ccccc2O)NC1=O (configuration not stated) ?
AI-2 QS mod: inactive; RanGTP-Imp inh: inconclusive; KLK7 zymogen act: 21; Runt-SMMHC FRET: inactive; Runt-CBFb FRET: inactive; Wee1 stabilizer: inactive; proKLK7 act conf: 34; EDANS-DABCYL int: 41

Results for CCN(C)c1ccc(/C=N\n2nnnc2N)cc1 ?
AI-2 QS mod: inactive; RanGTP-Imp inh: inactive; KLK7 zymogen act: 13; Runt-SMMHC FRET: 54; Runt-CBFb FRET: inactive; Wee1 stabilizer: inactive; proKLK7 act conf: 46; EDANS-DABCYL int: 43

Results for COc1cc2c(cc1OC)C(COc1ccc([N+](=O)[O-])cc1)NCC2 (configuration not stated) ?
AI-2 QS mod: inactive; RanGTP-Imp inh: inactive; KLK7 zymogen act: 14; proKLK7 act conf: inactive; EDANS-DABCYL int: inactive

Results for Cc1c(CCC(=O)O)c(=O)n2c([nH]c3ccccc32)c1C#N ?
AI-2 QS mod: inactive; RanGTP-Imp inh: inconclusive; KLK7 zymogen act: inactive; Runt-SMMHC FRET: inactive; Runt-CBFb FRET: inactive; Wee1 stabilizer: inactive

Results for CN(C(=O)CC1C(=O)NCCN1Cc1ccccc1C(F)(F)F)C1CCOCC1 (configuration not stated) ?
AI-2 QS mod: inactive; RanGTP-Imp inh: inactive; KLK7 zymogen act: inactive

How did C[C@H]1CN([C@@H](C)CO)C(=O)CCCn2cc(nn2)CO[C@@H]1CN(C)S(=O)(=O)c1cn(C)cn1 do in these assays?
KLK7 zymogen act: inactive

How did COc1cc(-c2cc(=O)c3ccc(O)cc3o2)cc(OC)c1OC do in these assays?
KLK7 zymogen act: 15; proKLK7 act conf: inactive; EDANS-DABCYL int: 8.7

What do the screens show for `O=C(c1cccc(F)c1)N1CCN(C(=O)c2cc3nc(-c4ccco4)cc(C(F)(F)F)n3n2)CC1`?
RanGTP-Imp inh: inactive; KLK7 zymogen act: inactive

Results for O=C1Nc2ccc(S(=O)(=O)N(CCO)CCO)c3cccc1c23 ?
AI-2 QS mod: inactive; RanGTP-Imp inh: inactive; KLK7 zymogen act: 45; proKLK7 act conf: 42; EDANS-DABCYL int: 50

Results for COc1ccc(C2C3=C(CC(C)(C)CC3=O)N(C)C3=C2C(=O)CC(C)(C)C3)cc1 ?
AI-2 QS mod: inactive; RanGTP-Imp inh: 137; KLK7 zymogen act: 35; Runt-SMMHC FRET: 86; Runt-CBFb FRET: inactive; Wee1 stabilizer: inactive; proKLK7 act conf: 16; EDANS-DABCYL int: 25

How did C=CCN1[C@H](C)COc2cc(F)ccc2S1(=O)=O do in these assays?
KLK7 zymogen act: inactive

Results for C#CCNC(=O)C[C@@H]1C[C@@]2(C(=O)OC)CC(C)(C)CC=C2N(Cc2ccccc2)C1=O ?
KLK7 zymogen act: inactive

What do the screens show for `COc1ccc(CN2C(=O)Cc3c2nc(N)c2c(N)nc(N4CCOCC4)c(C#N)c32)cc1`?
AI-2 QS mod: inactive; RanGTP-Imp inh: inactive; KLK7 zymogen act: 55; Runt-SMMHC FRET: inactive; Runt-CBFb FRET: inactive; Wee1 stabilizer: inactive; proKLK7 act conf: inactive; EDANS-DABCYL int: inactive

Results for CCOC(=O)C1=CN(C)C=C(C(=O)OCC)C1c1ccsc1 ?
AI-2 QS mod: inactive; RanGTP-Imp inh: 52.7; KLK7 zymogen act: 28.8; Runt-SMMHC FRET: 98.7; Runt-CBFb FRET: 121.9; Wee1 stabilizer: inactive; proKLK7 act conf: inactive; EDANS-DABCYL int: inactive

How did CCOc1ccc(-n2c(COc3ccc(Cl)cc3)nnc2SCC(=O)Nc2ccc(OCc3ccccc3)cc2)cc1 do in these assays?
KLK7 zymogen act: inactive

How did CN1CCN(C(=O)c2cc3nc(-c4ccco4)cc(C(F)(F)F)n3n2)CC1 do in these assays?
AI-2 QS mod: inactive; RanGTP-Imp inh: inactive; KLK7 zymogen act: 30; Runt-SMMHC FRET: inactive; Runt-CBFb FRET: inactive; Wee1 stabilizer: inactive; proKLK7 act conf: 17; EDANS-DABCYL int: 11; K7 EDANS ctr: inactive

From PubChem
